Series [1] is described as follows: Solubility in water at 1 mg at 25 degC by HPLC analysis. Type of series: physicochemical. An outline of the steps: (§1)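 Solubility determined in water or 0.067 M phosphate buffer at pH 5.8, 6.8 and 7.4. Values are reported in mg/mL; ND means below the detection limit.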
Series [2] can be described thus: Solubility in pH 5.8 phosphate buffer at 1 mg at 25 degC by HPLC analysis. Type of series: physicochemical. The method, boiled down:
as §1

Series [3] is described as follows: Solubility in pH 6.8 phosphate buffer at 1 mg at 25 degC by HPLC analysis. The class given is physicochemical. The conditions noted are these: phosphate buffer, read-out: solubility. An outline of the steps:
as §1

A short description of series [4]: Solubility in pH 7.4 phosphate buffer at 1 mg at 25 degC by HPLC analysis. Type of series: physicochemical. The method, boiled down: as §1
Series [5] is described as follows: AUC in C57BL/6 mouse plasma at 100 mg/kg, po measured from 5 mins to 24 hrs by HPLC analysis. The arrangement: time upper 24 hr, dose 100 mg/kg, time lower 0.083 hr, route oral. Type of series: ADME, organism-based. An outline of the steps: (§2)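 Male C57BL/6 mice, n=3. Dosing 20 mg/kg i.v. or 100 mg/kg p.o. of parent; prodrug p.o. at 100 or 200 mg/kg. The parent compound was measured in blood/plasma and in liver from 5 min onward. Readouts were Cmax, Tmax, t1/2, CL, AUC and oral bioavailability.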

A short description of series [6]: AUC in C57BL/6 mouse plasma at 200 mg/kg, po measured from 5 mins to 24 hrs by HPLC analysis. Further details: time 0.083-24 hr, dose 200 mg/kg, route oral. The class given is ADME, organism-based. The method, boiled down:
as §2

The nature of series [7]: AUC in C57BL/6 mouse liver at 100 mg/kg, po measured from 5 mins to 24 hrs by HPLC analysis. The class given is ADME, organism-based. To be noted: in vivo. Further details: time 0.083-24 hr, dose 100 mg/kg, route oral. The method, boiled down:
as §2

The nature of series [8]: AUC in C57BL/6 mouse liver at 200 mg/kg, po measured from 5 mins to 24 hrs by HPLC analysis. The class given is ADME, organism-based. Further details: time upper 24 hr, dose 200 mg/kg, time lower 0.083 hr, route oral. To be noted: in vivo. The method, boiled down: as §2
The nature of series [9]: Tmax in C57BL/6 mouse blood at 100 mg/kg, po measured from 5 mins to 24 hrs by HPLC analysis. The class given is ADME, organism-based. The method, boiled down:
(§3)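 Male C57BL/6 mice, single oral dose of prodrug at 100 or 200 mg/kg; blood and liver levels of the parent compound measured over time; N=3; Tmax taken from the concentration–time profiles.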

Series [10] can be described thus: Tmax in C57BL/6 mouse blood at 200 mg/kg, po measured from 5 mins to 24 hrs by HPLC analysis. Type of series: ADME, organism-based. The method, boiled down: as §3
A short description of series [11]: Cmax in C57BL/6 mouse blood at 100 mg/kg, po measured from 5 mins to 24 hrs by HPLC analysis. Type of series: ADME, organism-based. The arrangement: dose 100 mg/kg, route oral. The method, boiled down:
as §2

A short description of series [12]: Cmax in C57BL/6 mouse blood at 200 mg/kg, po measured from 5 mins to 24 hrs by HPLC analysis. Type of series: ADME, organism-based. Further details: dose 200 mg/kg, route oral. The method, boiled down:
as §2

Series [13] is described as follows: Tmax in C57BL/6 mouse liver at 100 mg/kg, po measured from 5 mins to 24 hrs by HPLC analysis. The class given is ADME, organism-based. An outline of the steps: as §3
A short description of series [14]: Tmax in C57BL/6 mouse liver at 200 mg/kg, po measured from 5 mins to 24 hrs by HPLC analysis. Type of series: ADME, organism-based. An outline of the steps:
as §3

The nature of series [15]: Cmax in C57BL/6 mouse liver at 100 mg/kg, po measured from 5 mins to 24 hrs by HPLC analysis. To be noted: in vivo. Further details: dose 100 mg/kg, route oral. The class given is ADME, organism-based. The method, boiled down: as §2
Series [16] in a line: Cmax in C57BL/6 mouse liver at 200 mg/kg, po measured from 5 mins to 24 hrs by HPLC analysis. Type of series: ADME, organism-based. Further details: dose 200 mg/kg, route oral. The conditions noted are these: in vivo. The method, boiled down:
as §2

Series [17] is described as follows: Oral bioavailability in C57BL/6 mouse liver at 100 mg/kg measured from 5 mins to 24 hrs by HPLC analysis. Type of series: ADME, organism-based. The method, boiled down: as §2
Series [18] in a line: Oral bioavailability in C57BL/6 mouse liver at 200 mg/kg measured from 5 mins to 24 hrs by HPLC analysis. Type of series: ADME, organism-based. The method, boiled down: as §2
Series [19] is described as follows: Drug level in C57BL/6 mouse liver at 100 mg/kg, po measured after 5 mins by HPLC analysis. Type of series: ADME, organism-based. The conditions noted are these: in vivo.
A short description of series [20]: Half life in mouse plasma by HPLC analysis. To be noted: in vitro.

The structures appear in SMILES notation.

Results on one molecule are retold here after ChEMBL document CHEMBL4602735, “Discovery of (1H-Pyrazolo[3,4-c]pyridin-5-yl)sulfonamide Analogues as Hepatitis B Virus Capsid Assembly Modulators by Conformation Constraint” (J Med Chem, 2020).

The term solubility denotes the dissolved amount per volume that the medium holds. What is called Tmax is the time at which the peak concentration occurs. As usually defined, the half-life is the time in which the quantity being followed falls by half. On to `Cc1cc(Nc2nn(C3CC3)c3cnc(S(=O)(=O)N4CCC(OC(=O)CN(C)C)CC4)cc23)ccc1F.O=C(O)CC(O)(CC(=O)O)C(=O)O`, for which the solubility amounted to 8130 µg/mL in series [1], 7600 µg/mL in series [2], 6650 µg/mL in series [3] and 31 µg/mL in [4]. Also, the AUC in series [5] came out at 7010 ng·h/mL; in series [6] it was 21100 ng·h/mL; in series [7], 306 nmol·h/g; in [8] it was 482 nmol·h/g. Also, the time of peak concentration (Tmax) in series [9] was 1 h; in series [10], 1 h; in series [13], 2 h; in [14], 4 h. The Cmax in series [11] amounted to 3.73 µM; in [12] it was 8.84 µM; in series [15], 40 nmol/g; in [16] it was 59 nmol/g. In addition, the bioavailability in series [17] turned out to be 87.6%; in series [18] it was 132%. Further, in series [19], the Drug uptake was > 10 nmol/g. Further, in [20], the half-life is 0.783 h.
